Assay results from ChEMBL document CHEMBL4765248, “Design, synthesis, biological evaluation and molecular docking study of novel thieno[3,2-d]pyrimidine derivatives as potent FAK inhibitors” (Eur J Med Chem, 2020).

Experiments:
MDA-MB-231 [1] = assay: Induction of apoptosis in human MDA-MB-231 cells assessed as late apoptotic cells at 0.4 uM incubated for 48 hrs by Annexin V-FITC/PI staining based flow cytometric analysis (reference value: 1.49%); assay type: functional
A549 [2] = assay: Antiproliferative activity against human A549 cells assessed as cell viability at 2.5 uM measured after 48 hrs by MTT assay (reference value: 100%); assay type: functional; settings: read-out: Activity
[3] = molecular target: Proto-oncogene tyrosine-protein kinase receptor Ret (Homo sapiens) (UniProt P07949); assay: Inhibition of GST-tagged human RET cytoplasmic domain expressed in baculovirus expression system at 1 uM by Selectscreen kinase assay
Summary of the method: (§1)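 Single-point screen at 1 μM final against a panel of 25 kinases using a commercial profiling service; mean of three independent experiments each run in triplicate.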

A549 [4] = assay: Antiproliferative activity against human A549 cells assessed as cell viability at 0.5 uM measured after 24 hrs by MTT assay (reference value: 100%); assay type: functional; settings: read-out: Activity
[5] = molecular target: Calcium/calmodulin-dependent protein kinase kinase 2 (Homo sapiens) (UniProt Q96RR4); assay: Inhibition of GST-tagged full length human CAMKK2 expressed in baculovirus expression system at 1 uM by Selectscreen kinase assay
Calcium/calmodulin-dependent protein kinase kinase 2 (Homo sapiens), sequence (Q96RR4 2-588 limits assumed): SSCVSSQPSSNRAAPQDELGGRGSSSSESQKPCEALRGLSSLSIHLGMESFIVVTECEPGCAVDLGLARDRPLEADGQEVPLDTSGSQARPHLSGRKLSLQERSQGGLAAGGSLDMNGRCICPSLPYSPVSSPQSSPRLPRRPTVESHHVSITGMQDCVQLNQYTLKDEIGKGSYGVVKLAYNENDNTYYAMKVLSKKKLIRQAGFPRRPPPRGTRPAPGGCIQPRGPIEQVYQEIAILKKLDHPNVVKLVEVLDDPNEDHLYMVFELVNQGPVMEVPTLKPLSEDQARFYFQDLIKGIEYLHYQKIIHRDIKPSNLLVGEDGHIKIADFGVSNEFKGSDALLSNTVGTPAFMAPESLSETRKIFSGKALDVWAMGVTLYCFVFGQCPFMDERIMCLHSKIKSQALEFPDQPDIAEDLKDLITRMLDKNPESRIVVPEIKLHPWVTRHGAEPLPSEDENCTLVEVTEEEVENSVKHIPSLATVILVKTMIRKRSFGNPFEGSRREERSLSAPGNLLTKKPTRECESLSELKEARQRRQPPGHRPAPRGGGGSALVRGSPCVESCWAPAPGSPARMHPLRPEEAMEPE
Summary of the method: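 Commercial SelectScreen profiling panel of 25 kinases, test compound at 1 μM. Values are the mean of three independent experiments, each run in triplicate.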

A549 [6] = assay: Antiproliferative activity against human A549 cells assessed as inhibition of cell growth measured after 72 hrs by MTT assay; assay type: functional, cell-based; settings: A549, 72 h
Summary of the method: (§2)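 Cells were seeded at 4000–5000/well and held 24 h at 37 °C in 5% CO2. Compounds were added at the indicated final concentrations and incubated 72 h. MTT was added (5 mg/mL in PBS, stated as final) for 4 h at 37 °C. Formazan was dissolved in DMSO and absorbance read at 490 nm. The 50% growth-inhibitory concentration is the mean of three independent experiments ± SE.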

[7] = molecular target: Cyclin-dependent kinase 2 (Homo sapiens) (UniProt P24941); assay: Inhibition of human CDK2 at 1 uM by Selectscreen kinase assay; summary of the method: as §1
[8] = molecular target: MAP kinase-interacting serine/threonine-protein kinase 1 (Homo sapiens) (UniProt Q9BUB5); assay: Inhibition of GST-tagged full length human MKNK1 expressed in insect expression system at 1 uM by Selectscreen kinase assay; summary of the method: as §1
MAP kinase-interacting serine/threonine-protein kinase 1 (Homo sapiens), sequence (Q9BUB5 whole entry, looked up): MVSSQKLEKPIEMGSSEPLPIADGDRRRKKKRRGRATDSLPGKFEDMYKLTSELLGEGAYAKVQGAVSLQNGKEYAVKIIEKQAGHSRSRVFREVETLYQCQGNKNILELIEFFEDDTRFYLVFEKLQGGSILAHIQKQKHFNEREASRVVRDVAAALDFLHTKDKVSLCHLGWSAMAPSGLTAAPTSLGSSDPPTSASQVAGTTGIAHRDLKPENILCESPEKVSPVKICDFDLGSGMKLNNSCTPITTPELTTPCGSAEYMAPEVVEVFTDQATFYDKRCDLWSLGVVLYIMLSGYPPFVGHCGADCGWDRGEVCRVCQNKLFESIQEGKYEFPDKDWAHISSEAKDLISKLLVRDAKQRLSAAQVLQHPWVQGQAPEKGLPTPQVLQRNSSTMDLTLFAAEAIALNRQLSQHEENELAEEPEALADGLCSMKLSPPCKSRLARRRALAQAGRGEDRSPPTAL

MDA-MB-231 [9] = assay: Induction of cell cycle arrest in human MDA-MB-231 cells assessed as accumulation of cells at G2/M phase at 0.1 uM measured after 48 hrs by PI staining based flow cytometry method (reference value: 17.40%); assay type: functional
MDA-MB-231 [10] = assay: Antiproliferative activity against human MDA-MB-231 cells assessed as inhibition of cell growth measured after 72 hrs by MTT assay; assay type: functional, cell-based; settings: MDA-MB-231, 72 h; summary of the method: as §2
[11] = molecular target: Serine/threonine-protein kinase B-raf (Homo sapiens) (UniProt P15056); assay: Inhibition of GST-tagged human full length BRAF expressed in baculovirus expression system at 1 uM by Selectscreen kinase assay; summary of the method: as §1
Serine/threonine-protein kinase B-raf (Homo sapiens), sequence (P15056 whole entry): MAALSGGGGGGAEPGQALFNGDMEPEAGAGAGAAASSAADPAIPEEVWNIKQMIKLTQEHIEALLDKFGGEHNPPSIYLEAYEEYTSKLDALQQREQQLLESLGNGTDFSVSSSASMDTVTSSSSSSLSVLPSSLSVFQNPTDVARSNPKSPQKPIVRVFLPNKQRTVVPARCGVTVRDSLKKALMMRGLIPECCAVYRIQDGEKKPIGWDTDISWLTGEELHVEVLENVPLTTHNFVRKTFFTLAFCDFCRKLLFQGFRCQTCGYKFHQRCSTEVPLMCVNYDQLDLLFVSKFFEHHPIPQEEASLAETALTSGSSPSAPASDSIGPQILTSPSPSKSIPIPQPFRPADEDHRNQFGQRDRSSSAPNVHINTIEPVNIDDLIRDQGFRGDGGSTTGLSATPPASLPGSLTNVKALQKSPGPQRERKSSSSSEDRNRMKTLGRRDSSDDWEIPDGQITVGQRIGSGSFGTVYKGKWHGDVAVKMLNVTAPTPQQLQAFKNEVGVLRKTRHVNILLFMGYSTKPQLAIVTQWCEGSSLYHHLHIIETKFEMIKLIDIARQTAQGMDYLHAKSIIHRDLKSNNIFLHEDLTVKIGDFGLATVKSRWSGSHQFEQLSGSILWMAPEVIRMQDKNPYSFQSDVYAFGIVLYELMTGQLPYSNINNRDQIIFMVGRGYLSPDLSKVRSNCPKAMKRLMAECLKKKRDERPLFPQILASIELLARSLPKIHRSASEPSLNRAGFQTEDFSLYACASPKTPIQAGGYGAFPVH

A549 [12] = assay: Antiproliferative activity against human A549 cells assessed as reduction in cell viability measured after 24 to 72 hrs by MTT assay; assay type: functional, cell-based; settings: dose 0.1-2.5 µM, time 24-72 hrs
[13] = molecular target: Serine/threonine-protein kinase mTOR (Homo sapiens) (UniProt P42345); assay: Inhibition of GST-tagged partial length human mTOR catalytic domain (1360-2549 residues) expressed in baculovirus expression system at 1 uM by Selectscreen kinase assay; summary of the method: as §1
[14] = molecular target: Tyrosine-protein kinase BTK (Homo sapiens) (UniProt Q06187); assay: Inhibition of His-tagged full length, recombinant human BTK expressed in baculovirus expression system at 1 uM by Selectscreen kinase assay; summary of the method: as §1
Tyrosine-protein kinase BTK (Homo sapiens), sequence (Q06187 whole entry): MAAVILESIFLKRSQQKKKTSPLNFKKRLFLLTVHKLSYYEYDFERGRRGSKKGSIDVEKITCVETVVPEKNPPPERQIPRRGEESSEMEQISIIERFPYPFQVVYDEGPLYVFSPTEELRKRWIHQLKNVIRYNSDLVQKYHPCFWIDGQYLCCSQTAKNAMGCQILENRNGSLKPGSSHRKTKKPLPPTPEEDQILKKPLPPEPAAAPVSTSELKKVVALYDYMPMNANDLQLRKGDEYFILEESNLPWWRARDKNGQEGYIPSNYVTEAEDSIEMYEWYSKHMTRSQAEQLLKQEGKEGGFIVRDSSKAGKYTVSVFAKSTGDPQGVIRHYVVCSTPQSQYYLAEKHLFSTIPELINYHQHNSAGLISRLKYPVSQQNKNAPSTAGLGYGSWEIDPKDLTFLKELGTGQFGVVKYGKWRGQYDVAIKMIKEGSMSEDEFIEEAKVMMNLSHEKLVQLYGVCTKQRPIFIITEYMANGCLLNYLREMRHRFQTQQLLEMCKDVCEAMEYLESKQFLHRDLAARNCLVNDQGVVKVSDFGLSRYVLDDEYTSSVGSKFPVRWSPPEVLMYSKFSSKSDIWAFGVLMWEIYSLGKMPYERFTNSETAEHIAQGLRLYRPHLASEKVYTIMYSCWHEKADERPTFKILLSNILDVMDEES

[15] = Metabolic stability in rat liver microsomes assessed as parent compound remaining at 1 uM measured after 60 mins in absence of NADPH by LC-MS/MS analysis; assay type: ADME, Microsome; settings: read-out: Stabilty
Summary of the method: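 Rat liver microsomes (0.5 mg/mL) were incubated at 37 °C with 1 μM compound in pH 7.4 potassium phosphate/MgCl2 buffer for 1 h, with buffer in place of the NADPH regeneration system. After acetonitrile precipitation, percent parent remaining was measured by LC-MS/MS.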

A549 [16] = assay: Antiproliferative activity against human A549 cells assessed as cell viability at 0.5 uM measured after 72 hrs by MTT assay (reference value: 100%); assay type: functional; settings: read-out: Activity
[17] = Half life in rat liver microsomes at 1 uM measured up to 60 mins in presence of NADPH by LC-MS/MS analysis; assay type: ADME, Microsome
Summary of the method: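 Rat liver microsomes (0.5 mg/mL) were incubated with 1 μM test compound at 37 °C in potassium phosphate buffer (pH 7.4, 100 mM, 10 mM MgCl2). The reaction was started with prewarmed NADPH cofactor (1 mmol). It was sampled at 0, 5, 10, 20, 30 and 60 min and quenched with cold acetonitrile. Protein was removed by centrifugation and the supernatant analysed by LC-MS/MS.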

MDA-MB-231 [18] = assay: Antiproliferative activity against human MDA-MB-231 cells assessed as cell viability at 0.1 uM measured after 72 hrs by MTT assay (reference value: 100%); assay type: functional; settings: read-out: Activity
MDA-MB-231 [19] = assay: Induction of apoptosis in human MDA-MB-231 cells assessed as late apoptotic cells at 0.1 uM incubated for 48 hrs by Annexin V-FITC/PI staining based flow cytometric analysis (reference value: 1.49%); assay type: functional
MDA-MB-231 [20] = assay: Induction of apoptosis in human MDA-MB-231 cells assessed as viable cells at 0.4 uM incubated for 48 hrs by Annexin V-FITC/PI staining based flow cytometric analysis (reference value: 95.84%); assay type: functional; settings: read-out: Activity
MDA-MB-231 [21] = assay: Antiproliferative activity against human MDA-MB-231 cells assessed as cell viability at 2.5 uM measured after 48 hrs by MTT assay (reference value: 100%); assay type: functional; settings: read-out: Activity
MDA-MB-231 [22] = assay: Induction of cell cycle arrest in human MDA-MB-231 cells assessed as accumulation of cells at G0/G1 phase at 0.1 uM measured after 48 hrs by PI staining based flow cytometry method (reference value: 43.43%); assay type: functional
[23] = molecular target: ALK tyrosine kinase receptor (Homo sapiens) (UniProt Q9UM73); assay: Inhibition of GST-tagged human ALK expressed in baculovirus expression system at 1 uM by Selectscreen kinase assay; summary of the method: as §1
ALK tyrosine kinase receptor (Homo sapiens), sequence (Q9UM73 19-1620 limits assumed): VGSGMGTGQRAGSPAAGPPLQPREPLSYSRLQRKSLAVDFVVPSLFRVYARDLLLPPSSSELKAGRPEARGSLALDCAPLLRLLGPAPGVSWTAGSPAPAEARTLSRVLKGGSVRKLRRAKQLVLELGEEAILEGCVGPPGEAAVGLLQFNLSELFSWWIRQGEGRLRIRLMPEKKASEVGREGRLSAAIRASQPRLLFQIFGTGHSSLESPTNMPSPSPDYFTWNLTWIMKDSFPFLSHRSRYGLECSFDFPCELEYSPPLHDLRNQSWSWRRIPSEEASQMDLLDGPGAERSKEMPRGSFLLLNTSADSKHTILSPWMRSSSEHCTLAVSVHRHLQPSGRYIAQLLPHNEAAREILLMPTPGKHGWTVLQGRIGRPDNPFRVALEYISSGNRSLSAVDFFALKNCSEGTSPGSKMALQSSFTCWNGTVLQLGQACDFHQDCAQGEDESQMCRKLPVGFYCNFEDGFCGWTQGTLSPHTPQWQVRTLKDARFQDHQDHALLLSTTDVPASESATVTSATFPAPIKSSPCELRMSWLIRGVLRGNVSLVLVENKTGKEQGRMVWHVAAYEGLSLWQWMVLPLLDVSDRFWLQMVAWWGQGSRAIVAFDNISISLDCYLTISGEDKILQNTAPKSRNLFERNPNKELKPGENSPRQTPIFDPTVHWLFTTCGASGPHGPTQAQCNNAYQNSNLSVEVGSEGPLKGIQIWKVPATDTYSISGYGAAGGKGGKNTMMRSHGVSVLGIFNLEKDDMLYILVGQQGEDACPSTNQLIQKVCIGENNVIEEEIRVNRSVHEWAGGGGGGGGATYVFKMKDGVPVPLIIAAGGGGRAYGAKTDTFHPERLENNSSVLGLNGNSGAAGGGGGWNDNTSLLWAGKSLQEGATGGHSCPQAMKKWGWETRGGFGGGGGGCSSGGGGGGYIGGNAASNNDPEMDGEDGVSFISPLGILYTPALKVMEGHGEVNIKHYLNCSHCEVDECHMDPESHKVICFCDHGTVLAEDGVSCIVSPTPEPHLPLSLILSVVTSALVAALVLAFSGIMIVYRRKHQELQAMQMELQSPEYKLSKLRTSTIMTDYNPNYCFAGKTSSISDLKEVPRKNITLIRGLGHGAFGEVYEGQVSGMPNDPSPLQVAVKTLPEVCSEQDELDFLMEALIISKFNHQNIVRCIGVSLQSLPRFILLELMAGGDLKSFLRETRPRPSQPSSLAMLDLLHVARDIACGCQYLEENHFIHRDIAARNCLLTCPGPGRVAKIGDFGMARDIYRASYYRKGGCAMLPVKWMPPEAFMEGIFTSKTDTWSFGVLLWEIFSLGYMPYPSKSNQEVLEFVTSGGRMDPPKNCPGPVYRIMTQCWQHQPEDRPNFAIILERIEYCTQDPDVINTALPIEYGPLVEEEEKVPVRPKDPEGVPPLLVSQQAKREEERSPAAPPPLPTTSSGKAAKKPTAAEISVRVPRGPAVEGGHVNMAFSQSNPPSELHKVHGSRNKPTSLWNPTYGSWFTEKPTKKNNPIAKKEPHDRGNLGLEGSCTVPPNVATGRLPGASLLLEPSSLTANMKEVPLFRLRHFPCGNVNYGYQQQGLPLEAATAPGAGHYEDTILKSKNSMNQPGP

[24] = molecular target: Fibroblast growth factor receptor 4 (Homo sapiens) (UniProt P22455); assay: Inhibition of His-tagged human FGFR4 cytoplasmic domain expressed in baculovirus expression system at 1 uM by Selectscreen kinase assay; summary of the method: as §1
Fibroblast growth factor receptor 4 (Homo sapiens), sequence (P22455 22-802 limits assumed): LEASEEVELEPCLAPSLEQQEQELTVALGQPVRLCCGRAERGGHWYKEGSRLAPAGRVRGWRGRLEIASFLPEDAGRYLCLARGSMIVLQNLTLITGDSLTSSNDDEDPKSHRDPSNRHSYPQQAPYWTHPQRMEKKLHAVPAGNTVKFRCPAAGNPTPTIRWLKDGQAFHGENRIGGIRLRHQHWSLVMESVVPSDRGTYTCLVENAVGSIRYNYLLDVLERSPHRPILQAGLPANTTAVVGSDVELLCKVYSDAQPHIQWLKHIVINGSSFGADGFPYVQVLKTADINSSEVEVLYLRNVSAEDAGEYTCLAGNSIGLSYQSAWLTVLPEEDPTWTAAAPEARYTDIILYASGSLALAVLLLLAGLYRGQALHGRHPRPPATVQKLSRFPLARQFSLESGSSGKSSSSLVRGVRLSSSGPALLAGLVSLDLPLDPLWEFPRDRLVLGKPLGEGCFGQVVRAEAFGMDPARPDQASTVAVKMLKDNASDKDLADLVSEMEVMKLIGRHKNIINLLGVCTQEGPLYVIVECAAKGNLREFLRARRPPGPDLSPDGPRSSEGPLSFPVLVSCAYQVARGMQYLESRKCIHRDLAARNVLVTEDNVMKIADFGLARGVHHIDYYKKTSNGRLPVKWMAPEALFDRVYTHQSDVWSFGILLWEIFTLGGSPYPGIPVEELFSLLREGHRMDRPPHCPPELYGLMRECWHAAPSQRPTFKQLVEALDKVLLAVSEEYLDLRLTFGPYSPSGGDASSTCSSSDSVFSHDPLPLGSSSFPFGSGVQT

MDA-MB-231 [25] = assay: Antiproliferative activity against human MDA-MB-231 cells assessed as cell viability at 0.5 uM measured after 72 hrs by MTT assay (reference value: 100%); assay type: functional; settings: read-out: Activity
MDA-MB-231 [26] = assay: Antiproliferative activity against human MDA-MB-231 cells assessed as reduction in cell viability at 0.1 to 2.5 uM by MTT assay; assay type: functional, cell-based; settings: dose 0.1-2.5 µM, time 24-72 hrs, TDE = time-dependent effect

COc1ccccc1-c1csc2cnc(Nc3ccc(C(=O)NC4CCNCC4)c(F)c3)nc12 gave an Activity (MDA-MB-231 [1]) of 26.21%, a viability at 2.5 µM (A549 [2]) of 31% and an inhibition [3] of 97%. It also gave a viability at 0.5 µM (A549 [4]) of 79.1%, an inhibition [5] of 77% and an IC50 (A549 [6]) of 0.27 µM. It also gave an inhibition [7] of 97%, an inhibition [8] of 13% and an Activity (MDA-MB-231 [9]) of 12.79%. For the same molecule, the IC50 (MDA-MB-231 [10]) was 0.19 µM, the inhibition [11] was 51% and the Activity (A549 [12]) was “Dose-dependent effect”. For the same molecule, the inhibition [13] was 2%, the inhibition [14] was 88% and the remaining at 1 h, 1 µM [15] was 92.1%. It also gave a viability at 0.5 µM (A549 [16]) of 32.2%, a half-life at 1 µM [17] of 2.23 h and a viability at 0.1 µM (MDA-MB-231 [18]) of 69.7%. The Activity (MDA-MB-231 [19]) was 4.36%, the viability at 0.4 µM (MDA-MB-231 [20]) was 53.8% and the viability at 2.5 µM (MDA-MB-231 [21]) was 11.9%. It also gave an Activity (MDA-MB-231 [22]) of 45.25%, an inhibition [23] of 95% and an inhibition [24] of 66%. For the same molecule, the viability at 0.5 µM (MDA-MB-231 [25]) was 31% and the Activity (MDA-MB-231 [26]) was “Tde”.
